Assay [1] concerns Escherichia coli. As to the kind of experiment: Antimicrobial activity against Escherichia coli DH10B harboring beta-lactamase KPC-2 T237R mutant by agar dilution method in presence of beta-lactamase inhibitor Tazobactam. Type of assay: functional. To be noted: K-12 DH10B. The method in brief:
(§1)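 LB agar dilution MICs by CLSI criteria, inoculated with a Steers replicator. […] Strains were E. coli DH10B with or without pBC SK(+) carrying wild-type blaKPC-2 or a position 237 variant.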

Assay [2] has as its system Escherichia coli. The experiment in a line: Antimicrobial activity against Escherichia coli DH10B harboring beta-lactamase KPC-2 T237S mutant by agar dilution method in presence of beta-lactamase inhibitor Tazobactam. Type of assay: functional. To be noted: K-12 DH10B. The method in brief:
as §1
On the technique in general: In agar dilution the substance is mixed into plates at graded concentrations.

Assay [3] deals with Escherichia coli. As to the kind of experiment: Antimicrobial activity against Escherichia coli DH10B by agar dilution method in presence of beta-lactamase inhibitor Tazobactam. It counts as functional. As to conditions: K-12 DH10B. The essentials:
as §1

Assay [4] concerns Escherichia coli. As to the kind of experiment: Antimicrobial activity against Escherichia coli DH10B harboring beta-lactamase KPC-2 T237H mutant by agar dilution method in presence of beta-lactamase inhibitor Tazobactam. Type of assay: functional. To be noted: K-12 DH10B. The method in brief: as §1
Assay [5] has as its system Escherichia coli. As to the kind of experiment: Antimicrobial activity against Escherichia coli DH10B harboring beta-lactamase KPC-2 T237E mutant by agar dilution method in presence of beta-lactamase inhibitor Tazobactam. It counts as functional. As to conditions: K-12 DH10B. The essentials:
as §1

Assay [6] relates to Escherichia coli. As to the kind of experiment: Antimicrobial activity against Escherichia coli DH10B harboring beta-lactamase KPC-2 T237P mutant by agar dilution method in presence of beta-lactamase inhibitor Tazobactam. It counts as functional. To be noted: K-12 DH10B. The method in brief:
as §1

Assay [7] relates to Klebsiella pneumoniae. The experiment in a line: Ratio of Kcat/Km for Klebsiella pneumoniae 1534 beta-lactamase KPC-2 T237A mutant by spectrophotometric analysis. The essentials:
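Purified KPC-2 variant enzymes (periplasmic lysate from E. coli, preparative isoelectric focusing). Hydrolysis followed by diode-array spectrophotometry in 10 mM PBS, pH 7.4, room temperature. Enzyme at 10 nM with substrate in molar excess for pseudo-first-order conditions. Vmax and Km came from a nonlinear least-squares Michaelis-Menten fit.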

Assay [8] relates to Escherichia coli. The experiment in a line: Antimicrobial activity against Escherichia coli DH10B harboring beta-lactamase KPC-2 T237D mutant by agar dilution method in presence of beta-lactamase inhibitor Tazobactam. Type of assay: functional. As to conditions: K-12 DH10B. The essentials: as §1
In assay [9] the test system is Escherichia coli. As to the kind of experiment: Antimicrobial activity against Escherichia coli DH10B harboring beta-lactamase KPC-2 T237Q mutant by agar dilution method in presence of beta-lactamase inhibitor Tazobactam. As to conditions: K-12 DH10B. Type of assay: functional. The method in brief: as §1
Assay [10] concerns Escherichia coli. The experiment in a line: Antimicrobial activity against Escherichia coli DH10B harboring beta-lactamase KPC-2 T237S mutant by agar dilution method in presence of beta-lactamase inhibitor clavulanic acid. Type of assay: functional. As to conditions: K-12 DH10B. The method in brief:
(§2)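 LB agar dilution MICs by CLSI criteria, applied with a Steers replicator. […] Hosts were E. coli DH10B carrying pBC SK(+) with wild-type blaKPC-2 or a position 237 variant.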

Assay [11] has as its system Escherichia coli. The experiment in a line: Antimicrobial activity against Escherichia coli DH10B harboring beta-lactamase KPC-2 T237V mutant by agar dilution method in presence of beta-lactamase inhibitor clavulanic acid. It counts as functional. As to conditions: K-12 DH10B. The essentials:
as §2

Assay [12] concerns Escherichia coli. As to the kind of experiment: Antimicrobial activity against Escherichia coli DH10B harboring plasmid pBR322-catI carrying beta-lactamase KPC-2 by agar dilution method in presence of beta-lactamase inhibitor clavulanic acid. Type of assay: functional. To be noted: K-12 DH10B.
The subject of assay [13] is Klebsiella pneumoniae. The experiment in a line: microbe, parasite or virus in culture. As to conditions: 1534.
Assay [14] has as its system Escherichia coli. The experiment in a line: Antimicrobial activity against Escherichia coli DH10B harboring beta-lactamase KPC-2 T237W mutant by agar dilution method in presence of beta-lactamase inhibitor Sulbactam. To be noted: K-12 DH10B. Type of assay: functional. The essentials: as §2
Assay [15] concerns Escherichia coli. The experiment in a line: Antimicrobial activity against Escherichia coli DH10B harboring beta-lactamase KPC-2 T237K mutant by agar dilution method in presence of beta-lactamase inhibitor clavulanic acid. Type of assay: functional. As to conditions: K-12 DH10B. The essentials:
(§3)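 LB agar dilution MICs per CLSI criteria, inoculated with a Steers replicator. […] Strains: E. coli DH10B alone, DH10B carrying empty pBC SK(+), or DH10B carrying pBC SK(+)-blaKPC-2 position 237 variants made by site-saturation mutagenesis and confirmed by sequencing. Plasmid selection used 20 mg/liter chloramphenicol.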

Assay [16] deals with Escherichia coli. The experiment in a line: Antimicrobial activity against Escherichia coli DH10B by agar dilution method in presence of beta-lactamase inhibitor clavulanic acid. Type of assay: functional. To be noted: K-12 DH10B. The method in brief: as §3
Assay [17] deals with Escherichia coli. The experiment in a line: Antimicrobial activity against Escherichia coli DH10B harboring beta-lactamase KPC-2 T237K mutant by agar dilution method in presence of beta-lactamase inhibitor Sulbactam. Type of assay: functional. To be noted: K-12 DH10B. The method in brief:
as §2

The test system of assay [18] is Escherichia coli. The experiment in a line: Antimicrobial activity against Escherichia coli DH10B harboring beta-lactamase KPC-2 T237L mutant by agar dilution method in presence of beta-lactamase inhibitor Sulbactam. Type of assay: functional. As to conditions: K-12 DH10B. The method in brief: as §2
The test system of assay [19] is Escherichia coli. The experiment in a line: Antimicrobial activity against Escherichia coli DH10B harboring plasmid pBR322-catI carrying beta-lactamase KPC-2 by agar dilution method in presence of beta-lactamase inhibitor Sulbactam. Type of assay: functional. To be noted: K-12 DH10B.
In assay [20] the test system is Escherichia coli. As to the kind of experiment: Antimicrobial activity against Escherichia coli DH10B harboring beta-lactamase KPC-2 T237G mutant by agar dilution method in presence of beta-lactamase inhibitor clavulanic acid. To be noted: K-12 DH10B. Type of assay: functional. The essentials: as §3
Assay [21] has as its system Escherichia coli. As to the kind of experiment: Antimicrobial activity against Escherichia coli DH10B harboring beta-lactamase KPC-2 T237R mutant by agar dilution method in presence of beta-lactamase inhibitor Sulbactam. Type of assay: functional. To be noted: K-12 DH10B. The essentials:
as §3

Assay [22] relates to Escherichia coli. The experiment in a line: Antimicrobial activity against Escherichia coli DH10B harboring plasmid […] by agar dilution method in presence of beta-lactamase inhibitor Sulbactam. Type of assay: functional. To be noted: K-12 DH10B. The essentials: as §3
Assay [23] has as its system Escherichia coli. As to the kind of experiment: Antimicrobial activity against Escherichia coli DH10B harboring beta-lactamase KPC-2 T237Q mutant by agar dilution method in presence of beta-lactamase inhibitor Sulbactam. Type of assay: functional. As to conditions: K-12 DH10B. The essentials:
as §2

Assay [24] concerns Escherichia coli. As to the kind of experiment: Antimicrobial activity against Escherichia coli DH10B harboring beta-lactamase KPC-2 T237H mutant by agar dilution method in presence of beta-lactamase inhibitor clavulanic acid. Type of assay: functional. As to conditions: K-12 DH10B. The essentials:
as §2

Assay [25] relates to Escherichia coli. The experiment in a line: Antimicrobial activity against Escherichia coli DH10B harboring beta-lactamase KPC-2 T237I mutant by agar dilution method in presence of beta-lactamase inhibitor Sulbactam. Type of assay: functional. As to conditions: K-12 DH10B. The method in brief: as §2
The test system of assay [26] is Escherichia coli. As to the kind of experiment: Antimicrobial activity against Escherichia coli DH10B harboring beta-lactamase KPC-2 T237Q mutant by agar dilution method in presence of beta-lactamase inhibitor clavulanic acid. It counts as functional. To be noted: K-12 DH10B. The essentials: as §2
The test system of assay [27] is Escherichia coli. As to the kind of experiment: Antimicrobial activity against Escherichia coli DH10B harboring beta-lactamase KPC-2 T237L mutant by agar dilution method in presence of beta-lactamase inhibitor clavulanic acid. To be noted: K-12 DH10B. Type of assay: functional. The essentials: as §2
Assay [28] has as its system Escherichia coli. The experiment in a line: Antimicrobial activity against Escherichia coli DH10B harboring beta-lactamase KPC-2 T237C mutant by agar dilution method in presence of beta-lactamase inhibitor clavulanic acid. As to conditions: K-12 DH10B. Type of assay: functional. The method in brief:
as §3

Here are results for two compounds from ChEMBL document CHEMBL1629686, “Substrate selectivity and a novel role in inhibitor discrimination by residue 237 in the KPC-2 beta-lactamase” (Antimicrob Agents Chemother, 2010).

Each structure is given as a SMILES string. Converted amounts (≈) assume the structure as drawn.

What is called kcat/Km is the turnover number divided by the Michaelis constant.

On to `CCN1CCN(C(=O)N[C@@H](C(=O)N[C@@H]2C(=O)N3[C@@H]2SC(C)(C)[C@@H]3C(=O)O)c2ccccc2)C(=O)C1=O` [PIPERACILLIN], for which the MIC in the assay on Escherichia coli [1] was 0.5 µg/mL; with Escherichia coli [2], 8 µg/mL; in the assay on Escherichia coli [3], 0.5 µg/mL; in the assay with Escherichia coli [4], 1 µg/mL; in the assay on Escherichia coli [5] it was 0.5 µg/mL; in the assay on Escherichia coli [6], 0.5 µg/mL. In addition, the MIC in the assay with Escherichia coli [8] was 1 µg/mL; in the assay with Escherichia coli [9], 4 µg/mL. Also, in the assay with Klebsiella pneumoniae [7], the kcat/Km came to 3.5e+06 M⁻¹ s⁻¹.

Take `CC1(C)S[C@@H]2[C@H](NC(=O)[C@H](N)c3ccccc3)C(=O)N2[C@H]1C(=O)O` [AMPICILLIN]: the MIC with Escherichia coli [10] turned out to be 4 µg/mL; in the assay with Escherichia coli [11] it was 8 µg/mL; with Escherichia coli [12] it was 32 µg/mL; in the assay with Klebsiella pneumoniae [13], 512 µg/mL (≈ 1470 µM); with Escherichia coli [14] it was 8 µg/mL; in the assay on Escherichia coli [15], 1 µg/mL. In addition, the MIC with Escherichia coli [16] is 1 µg/mL; in the assay on Escherichia coli [17] it was 4 µg/mL; with Escherichia coli [18] it was 16 µg/mL; in the assay with Escherichia coli [19] it was 512 µg/mL; in the assay on Escherichia coli [20], 1 µg/mL; in the assay on Escherichia coli [21] it was 1 µg/mL. For the same compound, the MIC worked out at 1 µg/mL with Escherichia coli [22]; 64 µg/mL with Escherichia coli [23]; 4 µg/mL with Escherichia coli [24]; 16 µg/mL with Escherichia coli [25]; 8 µg/mL in the assay on Escherichia coli [26]; 8 µg/mL in the assay on Escherichia coli [27]. The MIC in the assay on Escherichia coli [28] is 1 µg/mL.
